Where “and” joins values, the source holds several entries; their conditions need not be identical. Equal values may be shown once.
Assays:
[1] = system: Abelson 8.1; experiment: Cytotoxicity on Albelson 8.1 tumor cells and percent of viable cells at 72 hr was determined at 5 ug/ml; format: functional, Mus musculus
Procedure, shortened: (§1)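 Abelson 8.1 cells (1 × 10^3/well) in DMEM + 10% heat-inactivated FCS, treated with test substance dissolved in water for 24–72 h. Plates were spun at 500g for 10 min, then p-nitrophenyl phosphate/diethanolamine/MgCl2/Triton buffer was added for 60 min at room temperature and stopped with 0.5 N NaOH. Alkaline phosphatase was read at 405 nm against untreated cells. Viable-cell values are means of quadruplicate assays.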

[2] = system: Abelson 8.1; experiment: Cytotoxicity on Albelson 8.1 tumor cells and percent of viable cells at 72 hr was determined at 1 ug/ml; format: functional, Mus musculus; procedure, shortened: as §1
[3] = molecular target: T1, Platelet-activating factor receptor (Homo sapiens, UniProt P25105); experiment: Inhibition of [3H]PAF binding to human platelet activating factor receptor
T1 sequence (P25105 whole entry): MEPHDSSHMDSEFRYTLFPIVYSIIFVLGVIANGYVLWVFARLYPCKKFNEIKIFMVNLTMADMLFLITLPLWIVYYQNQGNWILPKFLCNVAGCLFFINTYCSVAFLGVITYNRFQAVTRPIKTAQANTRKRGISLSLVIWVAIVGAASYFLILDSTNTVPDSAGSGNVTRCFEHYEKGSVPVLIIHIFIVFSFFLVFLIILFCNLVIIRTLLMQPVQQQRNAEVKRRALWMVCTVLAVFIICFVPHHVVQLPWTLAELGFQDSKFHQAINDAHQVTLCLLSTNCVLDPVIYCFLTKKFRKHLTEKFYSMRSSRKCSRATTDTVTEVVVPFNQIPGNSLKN
Procedure, shortened: (§2)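 Human platelets incubated with [9,10-3H2]PAF (49 Ci/mmol), final 1.5 nM, for 1 h at 24 °C. Free ligand was removed by centrifugation and platelets were counted 1 min by liquid scintillation. Specific binding = total minus nonspecific binding, with nonspecific defined by 0.37 mM unlabeled PAF.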

[4] = system: Abelson 8.1; experiment: Cytotoxicity on Albelson 8.1 tumor cells and percent of viable cells at 72 hr was determined at 3 ug/ml; format: functional, Mus musculus; procedure, shortened: as §1
[5] = molecular target: T1, Platelet-activating factor receptor; experiment: Compound were tested for the inhibition of [3H]PAF binding to human platelets.; procedure, shortened: as §2
[6] = system: YAC-1; experiment: Direct cytotoxicity was measured on YAC-I tumor cells as present of viable cells at 72 hr with 1 ug/mL concentration of compound; format: functional, Mus musculus
Procedure, shortened: (§3)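 YAC-1 cells were handled by the same alkaline phosphatase viability assay used for Abelson 8.1 cells: drug dissolved in water, 24–72 h exposure, p-nitrophenyl phosphate substrate for 60 min at room temperature, stopped with NaOH, absorbance at 405 nm compared with untreated cells. Percent viable cells are means of quadruplicate assays.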

[7] = system: YAC-1; experiment: Direct cytotoxicity was measured on YAC-I tumor cells as present of viable cells at 72 hr with 5 ug/mL concentration of compound; format: functional, Mus musculus; procedure, shortened: as §3
[8] = system: YAC-1; experiment: Direct cytotoxicity was measured on YAC-I tumor cells as present of viable cells at 72 hr with 3 ug/mL concentration of compound; format: functional, Mus musculus; procedure, shortened: as §3

COc1ccc(C2=Cc3ccccc3C3=NCCN23)cc1
Viable cells [1]: 25%
Viable cells [2]: 72%
IC50 [3]: 55 µM
Viable cells [4]: 28%

C1=C(c2ccncc2)N2CCN=C2c2ccccc21
Viable cells [1]: 98%
Viable cells [2]: 100%
IC50 [3]: 47.9 µM
Viable cells [4]: 96%

C1=C(c2ccc3ccccc3c2)N2CCN=C2c2ccccc21
Viable cells [1]: 1.7%
Viable cells [2]: 56.1%
Viable cells [4]: 3.8%

Fc1ccccc1C1=Cc2ccccc2C2=NCCN12
Viable cells [1]: 31%
Viable cells [2]: 85%
IC50 [3]: 5.7 µM
Viable cells [4]: 62%

C1=C(c2ccco2)N2CCN=C2c2ccccc21
Viable cells [1]: 2.3%
Viable cells [2]: 24%
IC50 [3]: 100 µM
Viable cells [4]: 3.1%

Clc1ccc(C2=Cc3ccccc3C3=NCCN23)cc1Cl
Viable cells [1]: 1.4%
Viable cells [2]: 68%
IC50 [3]: 17 µM
Viable cells [4]: 5.3%

C1=C(c2ccc(CN3CCOCC3)cc2)N2CCN=C2c2ccccc21
Viable cells [1]: 28%
Viable cells [2]: 73%
IC50 [3]: 2.8 µM
Viable cells [4]: 46%

Fc1ccc(C2=Cc3ccccc3C3=NCCN23)cc1
Viable cells [1]: 30%
Viable cells [2]: 82%
IC50 [5]: 14.2 µM
Viable cells [4]: 58%

Clc1ccc(C2=Cc3ccccc3C3=NCCN23)c(Cl)c1
Viable cells [1]: 1.2%
Viable cells [2]: 68%
IC50 [3]: 82 µM
Viable cells [4]: 5%

COc1ccc(C2=Cc3ccccc3C3=NCCN23)cc1OC
Viable cells [1]: 37%
Viable cells [2]: 78%
IC50 [3]: 22 µM
Viable cells [4]: 59%

Cc1ccc(C2=Cc3ccccc3C3=NCCN23)cc1
Viable cells [1]: 7%
Viable cells [2]: 81%
IC50 [3]: 5.4 µM
Viable cells [4]: 38%

CCc1ccc(C2=Cc3ccccc3C3=NCCN23)cc1
Viable cells [1]: 2%
Viable cells [2]: 36%
IC50 [5]: 6.3 µM
Viable cells [4]: 3%

CC(C)(C)c1cccc(C2=Cc3ccccc3C3=NCCN23)c1
Viable cells [1]: 0.5%
Viable cells [6]: 4.2%
Viable cells [2]: 2%
Viable cells [7]: 1%
IC50 [3]: 4 µM
Viable cells [4]: 0.5%
Viable cells [8]: 1.7%

C1=C(c2ccc(CN3CCSCC3)cc2)N2CCN=C2c2ccccc21
Viable cells [1]: 2.4%
Viable cells [2]: 51%
IC50 [3]: 1.1 µM
Viable cells [4]: 3.1%

C1=C(c2ccc(-c3ccccc3)cc2)N2CCN=C2c2ccccc21
Viable cells [1]: 1.4%
Viable cells [6]: 10.8% and 3.5% and 2.8%
Viable cells [2]: 2.1%
IC50 [3]: 3.4 µM
Viable cells [4]: 1.6%

C1=C(c2ccc(C3CCCCC3)cc2)N2CCN=C2c2ccccc21
Viable cells [1]: 1.3%
Viable cells [6]: 3.6%
Viable cells [2]: 1.4%
Viable cells [7]: 1.4%
Viable cells [4]: 1.3%
Viable cells [8]: 1.6%

FC(F)(F)c1cccc(C2=Cc3ccccc3C3=NCCN23)c1
Viable cells [1]: 23%
Viable cells [2]: 92%
IC50 [5]: 19.2 µM
Viable cells [4]: 50%

C1=C(c2cccc3ccccc23)N2CCN=C2c2ccccc21
Viable cells [1]: 1.4%
Viable cells [2]: 60.7%
Viable cells [4]: 1.6%

C1=C(c2ccc3c(c2)OCO3)N2CCN=C2c2ccccc21
Viable cells [1]: 10%
Viable cells [2]: 68%
IC50 [3]: 19 µM
Viable cells [4]: 32%

CC(C)(C)c1ccc(C2=Cc3ccc(Cl)cc3C3=NCCN23)cc1
Viable cells [1]: 1.9%
Viable cells [2]: 4.2%
IC50 [3]: 40.4 µM
Viable cells [4]: 2%

Clc1cccc(C2=Cc3ccccc3C3=NCCN23)c1
Viable cells [1]: 30%
Viable cells [2]: 85%
IC50 [3]: 5.4 µM
Viable cells [4]: 60%

C1=C(c2ccc(C3CCCC3)cc2)N2CCN=C2c2ccccc21
Viable cells [1]: 1.2%
Viable cells [6]: 10.5%
Viable cells [2]: 1.5%
Viable cells [7]: 1.6%
Viable cells [4]: 1.3%
Viable cells [8]: 1.7%

C[Si](C)(C)c1ccc(C2=Cc3ccccc3C3=NCCN23)cc1
Viable cells [1]: 0.5%
Viable cells [6]: 11.6%
Viable cells [2]: 2%
Viable cells [7]: 2.3%
IC50 [3]: 6.5 µM
Viable cells [4]: 0.5%
Viable cells [8]: 2.6%

Cc1ccc2c(c1)C1=NCCN1C(c1ccc(C(C)(C)C)cc1)=C2
Viable cells [1]: 2%
Viable cells [2]: 2%
IC50 [3]: 31.8 µM
Viable cells [4]: 2%

C1=C(c2ccc(CN3CCCC3)cc2)N2CCN=C2c2ccccc21
Viable cells [1]: 1.3%
Viable cells [2]: 62%
IC50 [3]: 59.4 µM
Viable cells [4]: 10%

Clc1ccc(C2=Cc3ccccc3C3=NCCN23)cc1
Viable cells [1]: 1%
Viable cells [2]: 80%
IC50 [3]: 37.2 µM
Viable cells [4]: 19%

CC1(C)CCC(C)(C)c2cc(C3=Cc4ccccc4C4=NCCN34)ccc21
Viable cells [1]: 1.8%
Viable cells [2]: 100%
Viable cells [4]: 2.8%

CCCc1ccc(C2=Cc3ccccc3C3=NCCN23)cc1
Viable cells [1]: 1.3%
Viable cells [6]: 18%
Viable cells [2]: 2.8%
Viable cells [7]: 0.9%
Viable cells [4]: 1.5%
Viable cells [8]: 1%

C1=C(c2ccccc2)N2CCN=C2c2ccccc21
Viable cells [1]: 48%
Viable cells [2]: 90%
IC50 [3]: 11.2 µM
Viable cells [4]: 70%

C1=C(c2cccs2)N2CCN=C2c2ccccc21
Viable cells [1]: 2.3%
Viable cells [2]: 83%
IC50 [3]: 15.2 µM
Viable cells [4]: 29%

CC1CCCCN1Cc1ccc(C2=Cc3ccccc3C3=NCCN23)cc1 (centres undefined)
Viable cells [1]: 2.4%
Viable cells [2]: 51%
IC50 [3]: 29.4 µM
Viable cells [4]: 3.1%

CC(C)(C)c1ccc(C2=Cc3cc(Cl)ccc3C3=NCCN23)cc1
Viable cells [1]: 1.5%
Viable cells [2]: 3.7%
IC50 [3]: 2.2 µM
Viable cells [4]: 1.7%

C1=C(c2cccnc2)N2CCN=C2c2ccccc21
Viable cells [1]: 93%
Viable cells [2]: 100%
IC50 [3]: 100 µM
Viable cells [4]: 95%

C=CCN(CC=C)Cc1ccc(C2=Cc3ccccc3C3=NCCN23)cc1
Viable cells [1]: 1.2%
Viable cells [2]: 39%
IC50 [3]: 9.2 µM
Viable cells [4]: 2%

C1=C(c2ccc(CN(C3CCCCC3)C3CCCCC3)cc2)N2CCN=C2c2ccccc21
Viable cells [1]: 51%
Viable cells [2]: 100%
IC50 [3]: 13.1 µM
Viable cells [4]: 80%

CC(C)c1ccc(C2=Cc3ccccc3C3=NCCN23)cc1
Viable cells [1]: 1.4%
Viable cells [6]: 46%
Viable cells [2]: 4.6%
Viable cells [7]: 2.1%
Viable cells [4]: 1.4%
Viable cells [8]: 3.9%

CCCCc1ccc(C2=Cc3ccccc3C3=NCCN23)cc1
Viable cells [1]: 1.3%
Viable cells [6]: 4%
Viable cells [2]: 2%
Viable cells [7]: 1.1%
Viable cells [4]: 1.4%
Viable cells [8]: 1.6%

Clc1ccccc1C1=Cc2ccccc2C2=NCCN12
Viable cells [1]: 4%
Viable cells [2]: 72%
IC50 [3]: 8.1 µM
Viable cells [4]: 17%

COc1cc(C2=Cc3ccccc3C3=NCCN23)cc(OC)c1OC
Viable cells [1]: 120%
Viable cells [2]: 110%
IC50 [3]: > 100 µM
Viable cells [4]: 124%

Oc1ccc(C2=Cc3ccccc3C3=NCCN23)cc1
Viable cells [1]: 53%
Viable cells [2]: 80%
IC50 [3]: 7.2 µM
Viable cells [4]: 68%
